ChEMBL document CHEMBL1140219, “Activation of p16 gene silenced by DNA methylation in cancer cells by phosphoramidate derivatives of 2'-deoxyzebularine” (2008)
Activity calls are given as the source filed them. The calls are words filed in the database; no cut-off is given here.

Legend:
[1] = system: CFPAC-1; test: Induction of p16 gene expression in human Cf-Pac-1 cells at 1 uM after 8 days by real time PCR; assay type: functional, cell-based
Procedure, shortened: (§1)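 Cf-Pac-1 cells in IMDM/10% FCS were seeded 3×10^5/dish and treated continuously for 8 days from 24 hr after seeding. Medium and drug were refreshed every 2–3 days, with 100 μM thymidine, lower thymidine, or 100 μM uridine added. Total RNA (5 μg) was reverse transcribed with MMLV RT and random primers. p16 mRNA was measured by real-time RT-PCR and normalized to GAPDH.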

[2] = system: T-24; test: Induction of p16 gene expression in human T24 cells after 8 days by real time PCR in presence of […]; assay type: functional, cell-based
Procedure, shortened: (§2)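 T24 or HCT15 cells were treated continuously for 8 days at 1, 10 or 100 μM, with or without 100 μM thymidine. Drug and medium were renewed every 2–3 days. T24 cells were grown in McCoy's 5A with 10% FCS. Total RNA (5 μg) was reverse transcribed with random primers. p16 mRNA was measured by real-time RT-PCR and normalized to GAPDH.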

[3] = system: T-24; test: Induction of p16 gene expression in human T24 cells at 10 uM after 8 days by real time PCR; assay type: functional, cell-based; procedure, shortened: as §2
[4] = system: CFPAC-1; test: Induction of p16 gene expression in human Cf-Pac-1 cells at 100 uM after 8 days by real time PCR; assay type: functional, cell-based; procedure, shortened: as §1
[5] = system: T-24; test: Induction of p16 gene expression in human T24 cells at 1 uM after 8 days by real time PCR; assay type: functional, cell-based; procedure, shortened: as §2
[6] = system: T-24; test: Induction of p16 gene expression in human T24 cells at 100 uM after 8 days by real time PCR; assay type: functional, cell-based; procedure, shortened: as §2
[7] = system: CFPAC-1; test: Induction of p16 gene expression in human Cf-Pac-1 cells at 10 uM after 8 days by real time PCR; assay type: functional, cell-based; procedure, shortened: as §1
[8] = system: CFPAC-1; test: Induction of p16 gene expression in human Cf-Pac-1 cells after 8 days by real time PCR in presence of 1 to 2 mM thymidine; assay type: functional, cell-based
[9] = system: CFPAC-1; test: Cytotoxicity against human Cf-Pac-1 cells assessed as increase in cell population doubling time at 100 uM after 8 days in presence of 100 uM thymidine; assay type: functional
Procedure, shortened: (§3)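 Cf-Pac-1 cells grown in IMDM with 10% heat-inactivated FCS at 37°C, 5% CO2. Seeded 3×10^5 cells/10cm dish and treated 24 hr later. Medium and drug were renewed every 2–3 days. Cells were counted by Coulter counter every 2–3 days, with two plates averaged. Population doublings = log(harvested/seeded)/log2. Result is % increase in doubling time over untreated cells.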

[10] = system: CFPAC-1; test: Induction of hypomethylation at CPG-poor promoter region of MAGEA1 gene in human Cf-Pac-1 cells at 10 uM after 8 days by quantitative Ms-SNuPE in presence of 100 uM thymidine; assay type: functional, cell-based
Procedure, shortened: (§4)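 Cf-Pac-1 cells were treated with continuous redosing and received 100 μM thymidine. Genomic DNA (4 μg) was bisulfite-treated and then PCR-amplified: 94°C 3 min, then 40 cycles of 94°C/annealing/72°C, 45 s each. Annealing was 65°C for p16, 53°C for MAGEA1 and 58°C for D4Z4. Ms-SNuPE primer extension was 94°C 1 min, 50°C 30 s, 72°C 20 s.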

[11] = system: CFPAC-1; test: Induction of hypomethylation at repeat sequence D4Z4 in human Cf-Pac-1 cells at 10 uM after 8 days by quantitative Ms-SNuPE in presence of 100 uM thymidine; assay type: functional, cell-based; procedure, shortened: as §4
[12] = system: CFPAC-1; test: Induction of p16 gene expression in human Cf-Pac-1 cells at 10 uM by real time PCR in presence of […]; assay type: functional, cell-based; procedure, shortened: as §1
[13] = system: CFPAC-1; test: Induction of hypomethylation at CPG-rich region of p16 in human Cf-Pac-1 cells at 10 uM after 8 days by quantitative Ms-SNuPE in presence of 100 uM thymidine; assay type: functional, cell-based; procedure, shortened: as §4
[14] = system: HCT-15; test: Induction of p16 gene expression in human HCT15 cells at 100 uM after 8 days by real time PCR in presence of […] thymidine; assay type: functional, cell-based; procedure, shortened: as §2
[15] = system: CFPAC-1; test: Cytotoxicity against human Cf-Pac-1 cells assessed as increase in cell population doubling time at 10 uM after 8 days in presence of 100 uM thymidine; assay type: functional; procedure, shortened: as §3
[16] = system: CFPAC-1; test: Induction of hypomethylation at CPG-rich region of p16 in human Cf-Pac-1 cells at 100 uM after 8 days by quantitative Ms-SNuPE in presence of 100 uM thymidine; assay type: functional, cell-based; procedure, shortened: as §4
[17] = system: CFPAC-1; test: Induction of hypomethylation at CPG-poor promoter region of MAGEA1 gene in human Cf-Pac-1 cells at 100 uM after 8 days by quantitative Ms-SNuPE in presence of 100 uM thymidine; assay type: functional, cell-based; procedure, shortened: as §4
[18] = system: CFPAC-1; test: Induction of hypomethylation at repeat sequence D4Z4 in human Cf-Pac-1 cells at 100 uM after 8 days by quantitative Ms-SNuPE in presence of 100 uM thymidine; assay type: functional, cell-based; procedure, shortened: as §4
[19] = system: CFPAC-1; test: Induction of p16 gene expression in human Cf-Pac-1 cells at 100 uM by real time PCR in presence of […]; assay type: functional, cell-based; procedure, shortened: as §1
[20] = system: CFPAC-1; test: Cytotoxicity against human Cf-Pac-1 cells assessed as increase in cell population doubling time at 1 uM after 8 days in presence of 100 uM thymidine; assay type: functional; procedure, shortened: as §3

CC(C)(NP(=O)(OC[C@H]1O[C@@H](n2cccnc2=O)C[C@@H]1O)Oc1ccccc1)C(=O)OCc1ccccc1 (stereo partly specified)
Activity [1]: inactive | Activity [2]: inactive | Activity [3]: inactive | Activity [4]: inactive | Activity [5]: inactive | Activity [6]: inactive | Activity [7]: inactive | Activity [8]: inactive

Cc1cn([C@H]2C[C@H](O)[C@@H](CO)O2)c(=O)[nH]c1=O [DOXRIBTIMINE]
Activity [9]: 0%

COC(=O)[C@H](C)NP(=O)(OC[C@H]1O[C@@H](n2cccnc2=O)[C@@H](F)[C@@H]1O)Oc1ccccc1 (stereo partly specified)
Activity [1]: inactive | Activity [3]: inactive | Activity [4]: inactive | Activity [5]: inactive | Activity [6]: inactive | Activity [7]: inactive | Activity [8]: inactive

C[C@H](NP(=O)(OC[C@H]1O[C@@H](n2cccnc2=O)[C@@H](F)[C@@H]1O)Oc1ccccc1)C(=O)OCc1ccccc1 (stereo partly specified)
Activity [1]: inactive | Activity [3]: inactive | Activity [4]: inactive | Activity [5]: inactive | Activity [6]: inactive | Activity [7]: inactive | Activity [8]: inactive

CCOC(=O)[C@H](C)NP(=O)(OC[C@H]1O[C@@H](n2cccnc2=O)C[C@@H]1OP(=O)(N[C@@H](C)C(=O)OCC)Oc1ccc(Cl)cc1)Oc1ccc(Cl)cc1 (stereo partly specified)
Activity [1]: inactive | Activity [2]: inactive | Activity [3]: inactive | Activity [4]: inactive | Activity [5]: inactive | Activity [6]: inactive | Activity [7]: inactive | Activity [8]: inactive

CCOC(=O)C(C)(C)NP(=O)(OC[C@H]1O[C@@H](n2cccnc2=O)C[C@@H]1OP(=O)(NC(C)(C)C(=O)OCC)Oc1cccc2ccccc12)Oc1cccc2ccccc12 (stereo partly specified)
Activity [10]: Active | Activity [9]: Active | Activity [11]: Active | Activity [1]: inactive | Activity [2]: inactive | Activity [3]: inactive | Activity [4]: inactive | Activity [5]: inactive | Activity [6]: inactive | Activity [7]: inactive | Activity [8]: inactive | Activity [12]: Active | Activity [13]: Active

O=c1ncccn1[C@@H]1O[C@H](CO)[C@@H](O)[C@H]1O [ZEBULARINE]
Activity [9]: 103% | Activity [14]: Active

C[C@H](NP(=O)(OC[C@H]1O[C@@H](n2cccnc2=O)C[C@@H]1O)Oc1ccccc1)C(=O)OCc1ccccc1 (stereo partly specified)
Activity [1]: inactive | Activity [3]: inactive | Activity [4]: inactive | Activity [5]: inactive | Activity [6]: inactive | Activity [7]: inactive | Activity [8]: inactive

COC(=O)[C@H](C)NP(=O)(OC[C@H]1O[C@@H](n2cccnc2=O)C[C@@H]1O)Oc1ccccc1 (stereo partly specified)
Activity [1]: inactive | Activity [3]: inactive | Activity [4]: inactive | Activity [5]: inactive | Activity [6]: inactive | Activity [7]: inactive | Activity [8]: inactive

CC(C)(NP(=O)(OC[C@H]1O[C@@H](n2cccnc2=O)C[C@@H]1OP(=O)(NC(C)(C)C(=O)OCc1ccccc1)Oc1ccccc1)Oc1ccccc1)C(=O)OCc1ccccc1 (stereo partly specified)
Activity [1]: inactive | Activity [2]: inactive | Activity [3]: inactive | Activity [4]: inactive | Activity [5]: inactive | Activity [6]: inactive | Activity [7]: inactive | Activity [8]: inactive

CC(C)(NP(=O)(OC[C@H]1O[C@@H](n2cccnc2=O)C[C@@H]1O)Oc1cccc2ccccc12)C(=O)OCc1ccccc1 (stereo partly specified)
Activity [15]: 36% | Activity [16]: Active | Activity [9]: 23% | Activity [1]: inactive | Activity [2]: inactive | Activity [17]: Active | Activity [3]: inactive | Activity [4]: inactive | Activity [5]: inactive | Activity [6]: inactive | Activity [7]: inactive | Activity [8]: inactive | Activity [18]: Active | Activity [19]: Active | Activity [12]: Active

CCOC(=O)[C@H](C)NP(=O)(OC[C@H]1O[C@@H](n2cccnc2=O)C[C@@H]1O)Oc1ccc(Cl)cc1 (stereo partly specified)
Activity [1]: inactive | Activity [2]: inactive | Activity [3]: inactive | Activity [4]: inactive | Activity [5]: inactive | Activity [6]: inactive | Activity [7]: inactive | Activity [8]: inactive

CCOC(=O)C(C)(C)NP(=O)(OC[C@H]1O[C@@H](n2cccnc2=O)C[C@@H]1O)Oc1cccc2ccccc12 (stereo partly specified)
Activity [15]: 81% | Activity [16]: Active | Activity [1]: inactive | Activity [2]: inactive | Activity [17]: Active | Activity [3]: inactive | Activity [4]: inactive | Activity [5]: inactive | Activity [6]: inactive | Activity [20]: 58% | Activity [7]: inactive | Activity [8]: inactive | Activity [18]: Active | Activity [19]: Active | Activity [12]: Active
